Measured values taken from paper PMC11645202 (Bioorganic & medicinal chemistry, 2024).
Like-named read-outs stand apart in the source and are kept apart here. Marks after values point to notes of the source that are not given here. One block for each molecule: values may come before it.

Legend:
[1] = tested on: A-10 cells; details: read-out: A-10 EC50 (cellular microtubule loss); cited from earlier work
[2] = tested on: MCF-7 human breast carcinoma cells; details: read-out: MCF-7 IC50; inhibition of growth; cited from earlier work
[3] = tested on: tubulin; details: compound 5 μM, cited from earlier work
[4] = tested on: tubulin; assay: Inhibition of tubulin polymerization; type: biochemical; details: for IC50: read-out: Tubulin Assembly IC50, tubulin at 10 μM
[5] = tested on: pancreatic cancer cells (MiaPaca-2); assay: Cytotoxicity in pancreatic cancer cells, Promega CellTiter assay kit; type: cell-based
[6] = tested on: A-10 cells; assay: Cellular microtubule loss by indirect immunofluorescence; type: cell-based; details: 20 μM compound 8c; 15 μM compound 13; 2.5 μM compound 18 (Figure 5)
[7] = tested on: MCF-7 human breast carcinoma cells; assay: MCF-7 cell proliferation assay; type: cell-based
Method in brief: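 MCF-7 human breast carcinoma cells grown 24 h without drug, then 48 h with varying concentrations of test compound. Growth read as total cell protein by sulforhodamine B staining; IC50 taken as concentration inhibiting cell growth.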

[8] = tested on: colon cancer cell line HCT-16; assay: Cytotoxicity in colon cancer cells, Promega CellTiter assay kit; type: cell-based

SMILES: COc1ccc(/C=C\c2cc(OC)c(OC)c(OC)c2)cc1O [CA-4, Combretastatin A-4]
EC50 [1]: < 25 nM
IC50 [2]: 32 ± 20 nM

SMILES: COc1ccc(/C=C\c2cc(OC)c(OC)c(OC)c2)cc1B(O)O [Compound 1]
IC50 [2]: 17 ± 5 nM
[3H]Colchicine Binding inhibition ([3]; tubulin 1 μM, [3H]colchicine 5 μM): 79 ± 2^e %

SMILES: COc1cc(/C=C\c2ccccc2B(O)O)cc(OC)c1OC [Compound 8a, {2-[(Z)-2-(3,4,5-trimethoxyphenyl)vinyl]phenyl}boronic acid]
IC50 [4]: > 40000 nM
activity in MiaPaca-2 (in words) [5]: potency comparable to that of CA-4 and phenstatin

SMILES: COc1cc(/C=C\c2ccc(B(O)O)cc2)cc(OC)c1OC [Compound 8c, {4-[(Z)-2-(3,4,5-trimethoxyphenyl)vinyl]phenyl}boronic acid]
effects on interphase microtubules in A-10 cells [6]: disrupted microtubules and loss of the microtubule network

SMILES: COc1cc(/C=C\c2cnc(OC)c(B(O)O)c2)cc(OC)c1OC [Compound 13, {2-Methoxy-5-[(Z)-2-(3,4,5-trimethoxyphenyl)vinyl]pyridin-3-yl}boronic acid]
lower potency compared to 1 in inhibiting tubulin polymerization ([4]; relative to compound 1): 20 fold
cytotoxicity in MCF-7 cells (in words) [7]: mid-nanomolar cytotoxicity
lower activity compared to 1 in inhibition of MCF-7 cell proliferation ([7]; relative to compound 1): 23 fold
IC50 ([8]; HCT16, read-out: IC50 in HCT-16): < 5000 nM
effects on interphase microtubules in A-10 cells [6]: disrupted microtubules and loss of the microtubule network

SMILES: COc1ccc(C(=O)c2cc(OC)c(OC)c(OC)c2)cc1B(O)O [Compound 18, [2-Methoxy-5-(3,4,5-trimethoxybenzoyl)phenyl]boronic acid]
cytotoxicity in MCF-7 cells (in words) [7]: mid-nanomolar cytotoxicity
activity in MiaPaca-2 (in words) [5]: potency comparable to that of CA-4 and phenstatin
effects on interphase microtubules in A-10 cells [6]: disrupted microtubules and loss of the microtubule network

IC50 [4]: > 40000 nM
SMILES: COc1cc(C(=O)c2cnc(OC)c(B(O)O)c2)cc(OC)c1OC [Compound 22, [2-Methoxy-5-(3,4,5-trimethoxybenzoyl)pyridin-3-yl]boronic acid]
activity (in words) ([4]; tubulin-based assays): no activity
activity in MiaPaca-2 (in words) [5]: dramatically reduced activity
activity in HCT-16 (in words) [8]: dramatically reduced activity

SMILES: COc1ccc(C(=O)c2cc(OC)c(OC)c(OC)c2)cc1O [Phenstatin, reference compound]
IC50 [2]: 440 ± 70 nM
[3H]Colchicine Binding inhibition [3]: 86^f %
